Measurements as given in ChEMBL document CHEMBL4251549, “Design, synthesis and biological evaluation of nitrogen-containing macrocyclic bisbibenzyl derivatives as potent anticancer agents by targeting the lysosome” (Eur J Med Chem, 2017).
Where a name gives a salt, the structure may show the parent alone.

Columns and labels:
Assay type in all cases: functional, cell-based
A549 = assay: Antiproliferative activity in human A549 cells after 48 hrs by MTT assay; settings: A549, 48 h
Summary of the method: (§1)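 Cells exposed to compound for 48 h. Viability read by MTT, with absorbance of the solubilised MTT product at 570 nm. IC50 derived from at least three independent experiments.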

MCF7 = assay: Antiproliferative activity in human MCF7 cells after 48 hrs by MTT assay; settings: MCF7, 48 h; summary of the method: as §1
K562 = assay: Antiproliferative activity in human K562 cells after 48 hrs by MTT assay; settings: K562, 48 h; summary of the method: as §1

| SMILES | IC50 (A549) [µM] | IC50 (MCF7) [µM] | IC50 (K562) [µM] |
| --- | --- | --- | --- |
| COc1cccc2c1C(=O)c1c(O)c3c(c(O)c1C2=O)C[C@@](O)(C(=O)CO)C[C@@H]3O[C@H]1C[C@H](N)[C@H](O)[C@H](C)O1 [DOXORUBICIN HYDROCHLORIDE] | 1.45 | 2.3 | 0.61 |
| O=[N+]([O-])c1cc2cc(c1O)Oc1ccc(cc1)CCc1cccc(O)c1-c1ccc(cc1O)CC2 | > 20 | > 20 | > 20 |
| Oc1cc2ccc1-c1c(ccc(CN3CCC(O)CC3)c1O)CCc1ccc(cc1)Oc1cc(cc(CN3CCC(O)CC3)c1O)CC2 | 3.26 | 3.95 | 2.56 |
| Oc1cc2ccc1-c1c(ccc(CN3CCOCC3)c1O)CCc1ccc(cc1)Oc1cc(cc(CN3CCOCC3)c1O)CC2 | > 20 | > 20 | > 20 |
| CN(C)CCCOc1ccc2cc1Oc1ccc(cc1)CCc1cccc(OCCCN(C)C)c1-c1ccc(cc1OCCCN(C)C)CC2 | 1.44 | 3.05 | 2.5 |
| Oc1cc2ccc1-c1c(ccc(CN3CCN(Cc4ccccc4)CC3)c1O)CCc1ccc(cc1)Oc1cc(cc(CN3CCN(Cc4ccccc4)CC3)c1O)CC2 | > 20 | > 20 | > 20 |
| Oc1ccc2cc1Oc1ccc(cc1)CCc1cccc(OCCCN3CCCC3)c1-c1ccc(cc1O)CC2 | 4.53 | 3.68 | 2.94 |
| Oc1ccc2cc1Oc1ccc(cc1)CCc1cccc(OCCN3CCOCC3)c1-c1ccc(cc1O)CC2 | 7.49 | 5.02 | 10.1 |
| CN1CCN(Cc2ccc3c(c2O)-c2ccc(cc2O)CCc2ccc(O)c(c2)Oc2ccc(cc2)CC3)CC1 | 5.59 | 6.02 | 3.31 |
| CCCCN(CCCC)Cc1ccc2c(c1O)-c1ccc(cc1O)CCc1ccc(O)c(c1)Oc1ccc(cc1)CC2 | > 20 | > 20 | > 20 |
| CC(C)(C)OC(=O)N1CCN(Cc2ccc3c(c2O)-c2ccc(cc2O)CCc2ccc(O)c(c2)Oc2ccc(cc2)CC3)CC1 | > 20 | > 20 | > 20 |
| Oc1ccc2cc1Oc1ccc(cc1)CCc1ccc(CN3CCC(O)CC3)c(O)c1-c1ccc(cc1O)CC2 | 5.74 | 9.05 | 7.07 |
| c1cc2c(c(OCCN3CCOCC3)c1)-c1ccc(cc1OCCN1CCOCC1)CCc1ccc(OCCN3CCOCC3)c(c1)Oc1ccc(cc1)CC2 | 5.23 | 4.19 | 3.43 |
| CCCCN(CCCC)Cc1cc2cc(c1O)Oc1ccc(cc1)CCc1ccc(CN(CCCC)CCCC)c(O)c1-c1ccc(cc1O)CC2 | > 20 | > 20 | > 20 |
| Oc1ccc2cc1Oc1ccc(cc1)CCc1ccc(CN3CCOCC3)c(O)c1-c1ccc(cc1O)CC2 | > 20 | > 20 | > 20 |
| Oc1ccc2cc1Oc1ccc(cc1)CCc1cccc(OCCN3CCCC3)c1-c1ccc(cc1O)CC2 | 2.02 | 2.42 | 2.22 |
| Oc1ccc2cc1Oc1ccc(cc1)CCc1ccc(CN3CCSCC3)c(O)c1-c1ccc(cc1O)CC2 | 16.3 | 15.8 | 13.4 |
| Nc1cc2cc(c1O)Oc1ccc(cc1)CCc1cccc(O)c1-c1ccc(cc1O)CC2 | > 20 | > 20 | > 20 |
| CN(C)Cc1cc2cc(c1O)Oc1ccc(cc1)CCc1ccc(CN(C)C)c(O)c1-c1ccc(cc1O)CC2 | 4.81 | 4.22 | 2.84 |
| CC(=O)Nc1cc2cc(c1OC(C)=O)Oc1ccc(cc1)CCc1cccc(OC(C)=O)c1-c1ccc(cc1OC(C)=O)CC2 | > 20 | > 20 | > 20 |
| CCN(CC)CCOc1ccc2cc1Oc1ccc(cc1)CCc1cccc(OCCN(CC)CC)c1-c1ccc(cc1OCCN(CC)CC)CC2 | 0.78 | 0.56 | 0.65 |
| Oc1ccc2cc1Oc1ccc(cc1)CCc1ccc(CN3CCCCC3)c(O)c1-c1ccc(cc1O)CC2 | 7.12 | 5.07 | 5.88 |
| Oc1ccc2cc1Oc1ccc(cc1)CCc1ccc(CN3CCCC3)c(O)c1-c1ccc(cc1O)CC2 | 2.26 | 2.41 | 4.82 |
| CCN(CC)CCOc1cccc2c1-c1ccc(cc1O)CCc1ccc(O)c(c1)Oc1ccc(cc1)CC2 | 1.87 | 2.73 | 2.23 |

| SMILES | IC50 (A549) [µM] | IC50 (MCF7) [µM] | IC50 (K562) [µM] |
| --- | --- | --- | --- |
| c1cc2c(c(OCCCN3CCCC3)c1)-c1ccc(cc1OCCCN1CCCC1)CCc1ccc(OCCCN3CCCC3)c(c1)Oc1ccc(cc1)CC2 | 1.67 | 2.12 | 2.13 |
| CC(C)(C)OC(=O)N1CCN(Cc2cc3cc(c2O)Oc2ccc(cc2)CCc2ccc(CN4CCN(C(=O)OC(C)(C)C)CC4)c(O)c2-c2ccc(cc2O)CC3)CC1 | > 20 | > 20 | > 20 |
| Oc1ccc2cc1Oc1ccc(cc1)CCc1cccc(OCCN3CCCCC3)c1-c1ccc(cc1O)CC2 | 2.13 | 2.49 | 2.31 |
| CN(C)CCCOc1cccc2c1-c1ccc(cc1O)CCc1ccc(O)c(c1)Oc1ccc(cc1)CC2 | 1.99 | 3.25 | 2.61 |
| Oc1ccc2cc1Oc1ccc(cc1)CCc1ccc(CN3CCN(Cc4ccccc4)CC3)c(O)c1-c1ccc(cc1O)CC2 | > 20 | > 20 | > 20 |
| COc1ccc(N2CCN(Cc3ccc4c(c3O)-c3ccc(cc3O)CCc3ccc(O)c(c3)Oc3ccc(cc3)CC4)CC2)cc1 | > 20 | > 20 | > 20 |
| CCN(CC)Cc1cc2cc(c1O)Oc1ccc(cc1)CCc1ccc(CN(CC)CC)c(O)c1-c1ccc(cc1O)CC2 | 3.78 | 1.05 | 1.86 |
| Oc1cc2ccc1-c1c(ccc(CN3CCSCC3)c1O)CCc1ccc(cc1)Oc1cc(cc(CN3CCSCC3)c1O)CC2 | 10.2 | 9.25 | 8.35 |
| CN1CCN(Cc2cc3cc(c2O)Oc2ccc(cc2)CCc2ccc(CN4CCN(C)CC4)c(O)c2-c2ccc(cc2O)CC3)CC1 | 2.16 | 2.89 | 3.32 |
| Oc1ccc2cc1Oc1ccc(cc1)CCc1cccc(OCCN3CCCCCC3)c1-c1ccc(cc1O)CC2 | 2.98 | 3.03 | 2.73 |
| CN(C)c1cc2cc(c1O)Oc1ccc(cc1)CCc1cccc(O)c1-c1ccc(cc1O)CC2 | > 20 | > 20 | > 20 |
| CN(C)CCOc1cccc2c1-c1ccc(cc1O)CCc1ccc(O)c(c1)Oc1ccc(cc1)CC2 | 1.3 | 2.38 | 1.56 |
| Oc1cc2ccc1-c1c(ccc(CN3CCCCC3)c1O)CCc1ccc(cc1)Oc1cc(cc(CN3CCCCC3)c1O)CC2 | 4.85 | 2.04 | 0.66 |
| c1cc2c(c(OCCN3CCCC3)c1)-c1ccc(cc1OCCN1CCCC1)CCc1ccc(OCCN3CCCC3)c(c1)Oc1ccc(cc1)CC2 | 1.04 | 0.88 | 1.79 |
| CN(CCO)Cc1cc2cc(c1O)Oc1ccc(cc1)CCc1ccc(CN(C)CCO)c(O)c1-c1ccc(cc1O)CC2 | 5.21 | 6 | 5.67 |
| CN(CCO)Cc1ccc2c(c1O)-c1ccc(cc1O)CCc1ccc(O)c(c1)Oc1ccc(cc1)CC2 | 9.07 | 8.28 | 9.19 |
| c1cc2c(c(OCCN3CCCCCC3)c1)-c1ccc(cc1OCCN1CCCCCC1)CCc1ccc(OCCN3CCCCCC3)c(c1)Oc1ccc(cc1)CC2 | 0.53 | 0.66 | 0.26 |
| COCCN(CCOC)Cc1cc2cc(c1O)Oc1ccc(cc1)CCc1ccc(CN(CCOC)CCOC)c(O)c1-c1ccc(cc1O)CC2 | > 20 | > 20 | > 20 |
| COc1ccc(N2CCN(Cc3cc4cc(c3O)Oc3ccc(cc3)CCc3ccc(CN5CCN(c6ccc(OC)cc6)CC5)c(O)c3-c3ccc(cc3O)CC4)CC2)cc1 | > 20 | > 20 | > 20 |
| c1cc2c(c(OCCN3CCCCC3)c1)-c1ccc(cc1OCCN1CCCCC1)CCc1ccc(OCCN3CCCCC3)c(c1)Oc1ccc(cc1)CC2 | 0.97 | 0.24 | 0.56 |
| CCN(CC)Cc1ccc2c(c1O)-c1ccc(cc1O)CCc1ccc(O)c(c1)Oc1ccc(cc1)CC2 | 5.74 | 7.59 | 7.86 |
| COCCN(CCOC)Cc1ccc2c(c1O)-c1ccc(cc1O)CCc1ccc(O)c(c1)Oc1ccc(cc1)CC2 | > 20 | > 20 | > 20 |
| CC(=O)Nc1cc2cc(c1O)Oc1ccc(cc1)CCc1cccc(O)c1-c1ccc(cc1O)CC2 | > 20 | > 20 | > 20 |
